# SIAE primary: human SIAE inhibition, primary screen. Q9HAT2. SIAE FP-Rh probe binding, fluorescence polarization. inhibition, % at 9.66 µM. actives 0.69% (n = 370,000);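 active = inhibition above a cutoff: mean of compounds within the control limits plus 3 SD of those, cut at about 17% in these data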;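 also: 0% = plate median of compound wells and 100% = probe without SIAE protein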
# ABHD4 inh: inhibitors of mouse ABHD4 | inhibition, % at 8.92 µM | purified mABHD4, FP-Rh probe fluorescence polarization | actives 0.54% (n = 370,000);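 active = inhibition exceeding the mean over every tested compound plus 3 SD, cut at about 30% in these data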;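 also: 0% = plate median of compound wells and 100% = S159A mutant with DMSO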
#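 assay system = mABHD4 protein | compound dosing = single nominal dose of 8.92 µM, 0.89% DMSO final | read-out basis = percent inhibition of probe binding, normalized to plate controls | schedule = Enzyme–compound pre-incubation 45 min, then probe 60 min, both 25 °C | detection = fluorescence polarization, excitation 525 nm, emission 598 nm, BODIPY TMR filters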
# HTRA1 inh: inhibitors of human serine peptidase HTRA1; Q92743; recombinant HTRA1, FP-rhodamine activity-based probe, fluorescence polarization; inhibition, % at 5.96 µM; actives 0.5% (n = 340,000); AID 504803; in the data active = inhibition above about 36%;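 also: 0% = enzyme with DMSO and 100% = wells lacking enzyme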
# ATG4B inhibitor: blocks human ATG4B protease cleavage of LC3 substrate; Q9Y4P1; inhibition, % at 8.33 µM; ATG4B cleavage of LC3-PLA2, NBD-HPC fluorescence, 1 h; AID 504462; actives 0.51% (n = 340,000); in the data active = inhibition above about 40%
# TCR CD3 inh: blocks the human TCR-CD3 interaction. TAMRA-labeled TCR probe fluorescence, biochemical. inhibition, % at 9.4 µM. actives 0.37% (n = 360,000). AID 651800; in the data active = inhibition above about 19%;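 also: recombinant mutant TCR 2C K166C tagged with TAMRA read by polarization; 0% = receptor in buffer alone and 100% = receptor with positive control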
# PRMT1 FP inh: PRMT1 (human) inhibition, primary screen; Q99873; recombinant PRMT1, activity-based probe fluorescence polarization; inhibition, % at 2.79 µM; actives 1.3% (n = 370,000);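 active = inhibition above about 21% made by adding two undisclosed values, limit read from the data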
# Target sequence (Q99873 whole entry, looked up): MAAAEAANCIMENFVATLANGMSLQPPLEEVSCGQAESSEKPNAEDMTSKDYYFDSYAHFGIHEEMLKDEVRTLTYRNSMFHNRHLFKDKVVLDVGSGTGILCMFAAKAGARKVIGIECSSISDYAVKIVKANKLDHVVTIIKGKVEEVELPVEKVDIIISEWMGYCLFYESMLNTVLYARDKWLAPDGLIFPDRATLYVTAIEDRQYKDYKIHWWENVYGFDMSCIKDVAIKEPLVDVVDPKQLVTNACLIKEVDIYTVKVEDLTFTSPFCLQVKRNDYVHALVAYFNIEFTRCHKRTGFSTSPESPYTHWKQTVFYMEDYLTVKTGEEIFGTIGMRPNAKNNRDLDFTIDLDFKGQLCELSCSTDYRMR
# PRMT1 inh conf: PRMT1 (human) inhibition, FP confirmation. recombinant His-PRMT1, activity-based probe fluorescence polarization. inhibition, % at 2.79 µM. actives 42% (n = 3,300). shares compounds with PRMT1 FP inh. AID 687036;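 active = mean inhibition across replicates above the hit cutoff derived for the earlier primary screen, cut at about 22% in these data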
# Numbers without * were called inactive; x = no result shown. Hits are enriched below; roughly 2.9% of the tested compounds scored in any of these assays.
SMILES,SIAE primary,ABHD4 inh,HTRA1 inh,ATG4B inhibitor,TCR CD3 inh,PRMT1 FP inh,PRMT1 inh conf
S=C(NCc1ccccc1)NNc1nc2ccccc2[nH]1,8,15,10,-1,6,39*,67*
N=C1/C(=C\c2ccc(SCc3ccco3)o2)C(=O)N=C2SC=NN12,-60,-119,-108,11,-13,51*,12
S=c1nc(C23CC4CC(CC(C4)C2)C3)[nH][nH]1,-1,1,0,-9,-3,34*,9
CC(=O)c1c(N2CCN(C(=O)c3ccco3)CC2)nc(=S)n(-c2ccccc2)c1C,-5,-6,1,26,-4,36*,39*
CCOc1ccccc1NC(=S)N(CCCN1CCOCC1)Cc1cn(C)c2ccccc12,4,13,-11,-12,-4,2,x
O=C(O)c1cc(-c2ccco2)nc2cc3ccccc3cc12,-3,6,-1,15,2,26*,22*
CCOc1ccccc1NC(=O)NNC(=O)CCn1nc(C)c([N+](=O)[O-])c1C,1,10,x,x,x,0,x
O=C(CSCc1ccco1)Nc1cc(C(F)(F)F)ccc1N1CCOCC1,4,-1,-3,-8,3,66*,40*
Cc1ccc(-c2cc(C(=O)NN=Cc3c4ccccc4cc4ccccc34)[nH]n2)cc1C,-1,-2,x,x,x,-1,x
O=C1c2ccccc2C(c2nnnn2-c2ccc3c(c2)OCCO3)N1Cc1ccc2c(c1)OCO2 (configuration not stated),2,3,x,x,4,2,x
COC(=O)C(NNc1ccccc1C)(NC(=O)c1ccc(F)cc1)C(F)(F)F (configuration not stated),1,0,-3,-2,0,50*,10
Clc1nssc1=Nc1ccc(Br)cc1,10,4,4,0,4,72*,93*
Cc1cc(Cl)ccc1OCC(=O)N/N=C/c1ccc[nH]1,11,-1,x,x,x,0,x
COc1ccc(CNCC#Cc2cccnc2)c(OC)c1,6,4,x,x,x,1,x
C[C@@H]1CN([C@H](C)CO)C(=O)c2cc(Br)cnc2O[C@@H]1CN(C)C(=O)c1ccccc1,8,-5,4,x,-2,-1,x
CC(C)[N+]1=C2C=CC=CC=C2SC12C([N+](=O)[O-])=CC(=[N+]([O-])[O-])C=C2[N+](=O)[O-] (configuration not stated),0,6,14,-7,-3,37*,14
O=C(O)Cn1c(O)c(C2=c3ccccc3=NC2=O)sc1=O,5,8,4,1,3,27*,10
COc1ccccc1/C=C/C=C1\Oc2c(ccc(O)c2CN(C)C)C1=O,-7,2,6,0,-8,27*,16
CCC(=O)Nc1ccc(Nc2ccccc2)cc1,6,-3,21,-10,6,-1,x
COC(=O)[C@]12C[C@H](CC(=O)NCCC(C)C)C(=O)N(Cc3ccc(Cl)cc3Cl)C1=C[C@H](COCc1ccccc1)O[C@@H]2C,-3,0,x,x,x,-5,x
Cc1nc2sc(C(=O)O)c(N)c2c2c1COC(C)(C)C2,-4,0,1,3,-4,13,x
COc1ccccc1Nc1n[nH]c(=S)s1,6,4,7,-8,-1,47*,8
Cc1ncc(CSc2nc3ccccc3[nH]2)c(N)n1,-2,2,3,3,-2,1,x
CCOC(=O)c1cccc(-c2cc(C(=O)OC)c3n(c2=O)CCC3)c1,0,-3,x,x,x,-3,x
CCCOC(=O)c1c(NC(=O)C2C3C=CC(C3)C2C(=O)O)sc2c1CCC(C)C2 (configuration not stated),3,7,4,-8,-7,52*,4
SMILES,SIAE primary,ABHD4 inh,HTRA1 inh,ATG4B inhibitor,TCR CD3 inh,PRMT1 FP inh,PRMT1 inh conf
CC(=O)c1cc(-c2ccccc2S(=O)(=O)NC(C)(C)C)c(=O)n2c1CCC2,1,8,x,x,x,1,x
COc1ccc(/C=C2\Sc3ccc(C(=O)NCc4cccnc4)cc3N(C)C2=O)cc1OC,-2,-2,-17,-13,3,32*,9
O=c1c2sccc2nc(SCc2cc(=O)n3ccccc3n2)n1Cc1ccccn1,-4,-2,x,x,-6,27*,15
COC(=O)C1=C2SC(C)C(=O)N2C(N)=C(C#N)C1c1cc(OC)c(OC)c(OC)c1 (configuration not stated),-1,-9,4,-2,-7,31*,6
COC(=O)[C@]12C[C@H](CC(=O)NCc3cccs3)C(=O)N(CCc3ccc(OC)c(OC)c3)C1=C[C@H](COCc1ccccc1)O[C@@H]2C,-5,3,x,x,x,-4,x
Cc1nnc(SCC2=C(C(=O)O)N3C(=O)C(NC(=O)Cn4nc(C(F)F)c(Cl)c4C)C3SC2)s1 (configuration not stated),2,6,-11,3,3,28*,39*
O=S(=O)(c1cccc(-c2n[nH]c(=S)n2-c2ccc(OC(F)(F)F)cc2)c1)N1CCOCC1,0,6,11,-5,1,27*,15
CCOC(=O)c1ccc(NC(=S)N2CCSC2c2c(F)cc(F)cc2F)cc1 (configuration not stated),-11,-4,-39,-2,0,89*,-1
O=C(NNc1ccccc1[N+](=O)[O-])Nc1ccc(Cl)c(Cl)c1,-18,-21,-23,6,-3,6,x
O=[N+]([O-])c1cc(C(F)(F)F)cc([N+](=O)[O-])c1NCCCN1CCOCC1,5,1,-6,-2,1,-5,x
CC(=O)Nc1ccc(S(=O)(=O)NC(C)C(=O)NC(C)c2ccccc2)cc1 (configuration not stated),-3,2,-3,-8,5,44*,55*
CCCCN1CCS(=O)(=O)N(Cc2ccc(Cl)cc2)C(C(=O)OC)C1 (configuration not stated),-2,3,x,x,x,2,x
COc1ccccc1OCC(=O)Nc1nnc(-c2ccco2)s1,3,9,-1,2,15,73*,2
CC(=O)N1CCc2cc(S(=O)(=O)NCCC(=O)N(C)Cc3ccccc3F)ccc21,5,-8,x,x,x,-3,x
CC(=O)c1cccc(NC(=O)/C(=C/c2ccco2)NC(=O)c2ccco2)c1,-4,-5,0,-4,1,46*,27*
Oc1c(C=C2N=c3ccccc3=N2)sc(=S)n1-c1ccccc1,1,-6,4,-9,4,2,x

# Bioassay records deposited in PubChem BioAssay by several laboratories.
